Source: ChEMBL document CHEMBL1641579, “Synthesis and biological evaluation of 7-substituted-1-(3-bromophenylamino)isoquinoline-4-carbonitriles as inhibitors of myosin light chain kinase and epidermal growth factor receptor” (Bioorg Med Chem, 2011)

How the values were obtained:
[1] = biological target: Serine/threonine-protein kinase PAK 4 (Homo sapiens) (UniProt O96013); assay: Inhibition of PAK4 assessed as residual activity at 10 uM
Summary of the method: (§1)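 Panel screen by radioactive kinase assay at a single inhibitor concentration. Score is the percent activity remaining relative to DMSO controls (100%).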

[2] = biological target: T1, Dual specificity protein kinase TTK (Homo sapiens) (UniProt P33981); assay: Inhibition of TTK assessed as residual activity at 10 uM; summary of the method: as §1
T1 sequence (whole entry): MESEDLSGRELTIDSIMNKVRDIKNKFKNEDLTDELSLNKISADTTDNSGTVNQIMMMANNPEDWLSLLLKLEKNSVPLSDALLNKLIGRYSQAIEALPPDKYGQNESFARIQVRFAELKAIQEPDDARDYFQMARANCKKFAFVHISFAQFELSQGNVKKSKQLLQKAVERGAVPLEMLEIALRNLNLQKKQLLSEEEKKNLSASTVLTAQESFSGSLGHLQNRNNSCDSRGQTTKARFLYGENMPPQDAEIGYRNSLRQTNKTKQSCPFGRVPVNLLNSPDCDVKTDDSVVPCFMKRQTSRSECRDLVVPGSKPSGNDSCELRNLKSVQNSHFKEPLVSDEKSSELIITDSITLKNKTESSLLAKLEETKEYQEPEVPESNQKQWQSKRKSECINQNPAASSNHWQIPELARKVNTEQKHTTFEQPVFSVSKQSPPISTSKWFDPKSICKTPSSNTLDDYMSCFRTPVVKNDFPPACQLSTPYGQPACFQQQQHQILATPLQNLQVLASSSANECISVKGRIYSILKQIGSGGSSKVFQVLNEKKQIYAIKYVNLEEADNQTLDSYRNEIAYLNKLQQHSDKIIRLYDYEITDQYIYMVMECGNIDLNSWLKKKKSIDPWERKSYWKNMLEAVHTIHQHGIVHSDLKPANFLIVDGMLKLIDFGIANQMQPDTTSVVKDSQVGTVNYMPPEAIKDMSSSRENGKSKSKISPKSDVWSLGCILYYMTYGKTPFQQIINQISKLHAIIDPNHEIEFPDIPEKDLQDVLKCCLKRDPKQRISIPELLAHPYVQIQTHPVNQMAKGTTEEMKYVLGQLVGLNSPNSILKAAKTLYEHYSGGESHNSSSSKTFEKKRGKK

[3] = biological target: Serine/threonine-protein kinase pim-2 (Homo sapiens) (UniProt Q9P1W9); assay: Inhibition of PIM2 assessed as residual activity at 10 uM; summary of the method: as §1
Serine/threonine-protein kinase pim-2 (Homo sapiens), sequence (Q9P1W9 whole entry, looked up): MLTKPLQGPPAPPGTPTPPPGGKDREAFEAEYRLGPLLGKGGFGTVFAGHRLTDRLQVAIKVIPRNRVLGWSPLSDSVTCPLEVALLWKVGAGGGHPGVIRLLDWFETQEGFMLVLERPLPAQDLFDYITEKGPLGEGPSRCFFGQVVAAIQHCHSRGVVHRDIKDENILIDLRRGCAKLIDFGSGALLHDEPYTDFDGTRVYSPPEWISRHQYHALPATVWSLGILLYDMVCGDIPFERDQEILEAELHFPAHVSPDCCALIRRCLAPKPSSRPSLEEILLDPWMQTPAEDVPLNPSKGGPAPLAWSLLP

[4] = Inhibition of PKA assessed as residual activity at 10 uM; summary of the method: as §1
[5] = biological target: Protein kinase C alpha type (Homo sapiens) (UniProt P17252); assay: Inhibition of PKCalpha assessed as residual activity at 10 uM; summary of the method: as §1
[6] = biological target: Receptor tyrosine-protein kinase erbB-4 (Homo sapiens) (UniProt Q15303); assay: Inhibition of HER4 assessed as residual activity at 10 uM
Receptor tyrosine-protein kinase erbB-4 (Homo sapiens), sequence (Q15303 whole entry): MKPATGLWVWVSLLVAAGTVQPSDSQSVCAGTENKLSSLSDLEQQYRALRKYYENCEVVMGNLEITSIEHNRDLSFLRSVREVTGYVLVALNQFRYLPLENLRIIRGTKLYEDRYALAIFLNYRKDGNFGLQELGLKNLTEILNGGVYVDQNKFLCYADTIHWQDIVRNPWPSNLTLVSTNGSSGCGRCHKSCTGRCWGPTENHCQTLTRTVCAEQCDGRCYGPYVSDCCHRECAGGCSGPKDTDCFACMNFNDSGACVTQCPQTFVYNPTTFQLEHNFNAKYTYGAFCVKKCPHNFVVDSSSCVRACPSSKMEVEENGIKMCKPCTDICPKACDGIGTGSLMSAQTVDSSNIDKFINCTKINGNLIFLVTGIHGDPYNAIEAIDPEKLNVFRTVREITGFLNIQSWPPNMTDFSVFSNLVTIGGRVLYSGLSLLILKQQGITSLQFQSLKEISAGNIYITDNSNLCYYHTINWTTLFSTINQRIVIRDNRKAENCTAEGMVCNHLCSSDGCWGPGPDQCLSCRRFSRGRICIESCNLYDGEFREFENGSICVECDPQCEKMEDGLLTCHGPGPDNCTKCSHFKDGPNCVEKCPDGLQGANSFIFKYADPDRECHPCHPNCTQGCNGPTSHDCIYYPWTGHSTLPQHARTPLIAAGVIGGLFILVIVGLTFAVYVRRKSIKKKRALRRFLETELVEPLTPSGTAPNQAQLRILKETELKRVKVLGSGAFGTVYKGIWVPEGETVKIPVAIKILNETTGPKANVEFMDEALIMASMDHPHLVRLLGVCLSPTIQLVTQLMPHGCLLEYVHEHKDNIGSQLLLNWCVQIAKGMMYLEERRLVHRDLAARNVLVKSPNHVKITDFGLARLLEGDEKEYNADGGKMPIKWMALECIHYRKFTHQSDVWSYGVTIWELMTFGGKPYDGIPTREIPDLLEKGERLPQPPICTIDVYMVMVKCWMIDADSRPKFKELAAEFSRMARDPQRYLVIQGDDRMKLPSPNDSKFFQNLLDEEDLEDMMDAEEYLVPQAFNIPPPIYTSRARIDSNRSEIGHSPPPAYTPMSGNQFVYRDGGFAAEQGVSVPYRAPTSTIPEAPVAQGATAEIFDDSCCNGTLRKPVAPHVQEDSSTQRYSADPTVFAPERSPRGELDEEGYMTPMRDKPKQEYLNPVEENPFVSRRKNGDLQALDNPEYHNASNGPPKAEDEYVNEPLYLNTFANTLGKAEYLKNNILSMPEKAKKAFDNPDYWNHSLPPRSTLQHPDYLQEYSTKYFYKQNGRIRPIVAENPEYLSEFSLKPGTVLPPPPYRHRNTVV
Summary of the method: (§2)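 Kinase panel screen run as a radioactive activity assay at single compound concentration. Score reported as percent activity remaining relative to DMSO controls (100%).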

[7] = Inhibition of AMPK assessed as residual activity at 10 uM; summary of the method: as §2
[8] = biological target: T2, Aurora kinase A (Homo sapiens) (UniProt O14965); assay: Inhibition of aurora A assessed as residual activity at 10 uM; summary of the method: as §1
T2 sequence (whole entry): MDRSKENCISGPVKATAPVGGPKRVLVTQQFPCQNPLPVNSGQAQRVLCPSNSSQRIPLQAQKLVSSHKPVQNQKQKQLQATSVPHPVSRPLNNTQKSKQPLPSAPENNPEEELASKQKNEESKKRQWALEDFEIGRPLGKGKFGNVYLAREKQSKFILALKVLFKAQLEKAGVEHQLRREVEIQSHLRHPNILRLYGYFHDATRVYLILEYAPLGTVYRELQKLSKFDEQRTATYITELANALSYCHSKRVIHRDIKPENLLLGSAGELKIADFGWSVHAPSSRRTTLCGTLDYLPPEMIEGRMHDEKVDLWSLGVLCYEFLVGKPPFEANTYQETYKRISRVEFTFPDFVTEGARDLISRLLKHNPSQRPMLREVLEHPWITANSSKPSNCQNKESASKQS

[9] = biological target: T3, Eukaryotic elongation factor 2 kinase (Homo sapiens) (UniProt O00418); assay: Inhibition of EF2K assessed as residual activity at 10 uM; summary of the method: as §2
T3 sequence (whole entry): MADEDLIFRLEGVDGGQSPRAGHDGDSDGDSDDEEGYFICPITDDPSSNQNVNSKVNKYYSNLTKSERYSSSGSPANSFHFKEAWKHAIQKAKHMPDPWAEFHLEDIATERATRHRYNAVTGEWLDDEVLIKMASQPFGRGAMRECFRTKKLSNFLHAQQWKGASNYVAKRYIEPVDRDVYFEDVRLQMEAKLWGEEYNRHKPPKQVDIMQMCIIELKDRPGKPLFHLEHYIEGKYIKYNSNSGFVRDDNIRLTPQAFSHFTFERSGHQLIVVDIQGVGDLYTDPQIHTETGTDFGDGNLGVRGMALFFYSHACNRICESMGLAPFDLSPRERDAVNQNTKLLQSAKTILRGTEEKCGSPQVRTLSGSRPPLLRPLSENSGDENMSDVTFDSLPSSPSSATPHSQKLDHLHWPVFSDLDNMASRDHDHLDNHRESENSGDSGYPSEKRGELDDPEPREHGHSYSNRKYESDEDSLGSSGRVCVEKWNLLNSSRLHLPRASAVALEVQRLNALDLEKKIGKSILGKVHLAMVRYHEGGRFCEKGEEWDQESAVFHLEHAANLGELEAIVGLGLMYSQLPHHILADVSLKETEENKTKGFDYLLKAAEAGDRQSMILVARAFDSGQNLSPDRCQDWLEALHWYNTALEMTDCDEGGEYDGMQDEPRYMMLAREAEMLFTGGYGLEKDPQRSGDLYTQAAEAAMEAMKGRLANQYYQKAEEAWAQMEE

[10] = biological target: Calcium/calmodulin-dependent protein kinase kinase 2 (Homo sapiens) (UniProt Q96RR4); assay: Inhibition of CAMKKbeta assessed as residual activity at 10 uM; summary of the method: as §2
Calcium/calmodulin-dependent protein kinase kinase 2 (Homo sapiens), sequence (Q96RR4 2-588 limits assumed): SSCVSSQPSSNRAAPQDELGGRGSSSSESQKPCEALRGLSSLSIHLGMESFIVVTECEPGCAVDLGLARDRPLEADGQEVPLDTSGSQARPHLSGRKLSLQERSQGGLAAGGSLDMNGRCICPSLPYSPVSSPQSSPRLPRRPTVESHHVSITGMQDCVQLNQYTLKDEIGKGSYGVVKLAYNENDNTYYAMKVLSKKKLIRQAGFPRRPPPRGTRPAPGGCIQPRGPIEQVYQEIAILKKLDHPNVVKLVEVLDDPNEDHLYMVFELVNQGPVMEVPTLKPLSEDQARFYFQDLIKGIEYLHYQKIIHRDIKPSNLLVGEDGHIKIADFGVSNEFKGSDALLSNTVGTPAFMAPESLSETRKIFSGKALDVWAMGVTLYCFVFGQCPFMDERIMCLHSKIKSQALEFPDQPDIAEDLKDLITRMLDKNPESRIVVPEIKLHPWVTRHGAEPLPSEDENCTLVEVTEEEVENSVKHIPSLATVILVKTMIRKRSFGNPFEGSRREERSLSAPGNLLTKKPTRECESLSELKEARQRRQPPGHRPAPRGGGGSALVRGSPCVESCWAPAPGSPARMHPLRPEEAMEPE

Serine/threonine-protein kinase PAK 4 (Homo sapiens), sequence (O96013 whole entry, looked up): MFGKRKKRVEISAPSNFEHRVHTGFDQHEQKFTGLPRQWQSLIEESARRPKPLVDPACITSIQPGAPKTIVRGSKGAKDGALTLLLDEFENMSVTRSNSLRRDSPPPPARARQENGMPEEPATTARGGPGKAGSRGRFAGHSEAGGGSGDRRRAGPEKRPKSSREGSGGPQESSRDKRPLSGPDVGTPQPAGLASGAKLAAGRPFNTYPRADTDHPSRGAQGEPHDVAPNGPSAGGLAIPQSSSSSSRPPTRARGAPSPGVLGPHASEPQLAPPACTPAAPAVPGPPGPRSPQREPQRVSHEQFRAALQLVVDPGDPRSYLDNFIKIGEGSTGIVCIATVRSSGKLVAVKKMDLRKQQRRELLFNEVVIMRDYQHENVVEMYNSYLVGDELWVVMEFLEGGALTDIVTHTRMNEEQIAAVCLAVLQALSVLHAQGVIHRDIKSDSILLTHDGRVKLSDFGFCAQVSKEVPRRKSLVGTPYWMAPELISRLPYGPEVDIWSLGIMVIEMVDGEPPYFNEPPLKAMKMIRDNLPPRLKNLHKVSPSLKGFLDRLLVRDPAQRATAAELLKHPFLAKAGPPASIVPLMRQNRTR

Row | SMILES | Activity [1] | Activity [2] | Activity [3] | Activity [4] | Activity [5] | Activity [6] | Activity [7] | Activity [8] | Activity [9] | Activity [10]
1 | CN1CCN(CCC(=O)Nc2ccc3c(C#N)cnc(Nc4cccc(Br)c4)c3c2)CC1 | 86% | 81% | 92% | 100% | 71% | 57% | 77% | 80% | 47% | 87%
2 | CN(C)C/C=C/C(=O)Nc1ccc2c(C#N)cnc(Nc3cccc(Br)c3)c2c1 | 82% | 74% | 89% | 100% | 69% | 21% | 86% | 79% | 88% | 91%
3 | CN(C)CCCC(=O)Nc1ccc2c(C#N)cnc(Nc3cccc(Br)c3)c2c1 | 94% | 96% | 89% | 100% | 70% | 69% | 79% | 94% | 78% | 92%
